Measured values from ChEMBL document CHEMBL3860043, “Non-Acidic Free Fatty Acid Receptor 4 Agonists with Antidiabetic Activity” (J Med Chem, 2016).
Values after ≈ are worked out from the molar mass of the structure shown. Active and inactive are the calls of the source. No cut-off for these calls is given here.

Columns and labels:
[1] = Effect on food intake level in FFA4 (-/-) DIO mouse at 10 mg/kg, po dosed daily over 3 week period administered 15 mins before oral glucose challenge on first day measured after 21 days; assay type: ADME, organism-based; details: in vivo, 504 h
Homo sapiens [2] = species on record: Homo sapiens; experiment: Selectivity for human FFA4 over FFA3 (unknown origin)
Homo sapiens [3] = species on record: Homo sapiens; experiment: Selectivity for human FFA4 over human FFA1
[4] = Effect on food intake level in wild type DIO mouse at 10 mg/kg, po dosed daily over 3 week period administered 15 mins before oral glucose challenge on first day measured after 21 days; assay type: ADME, organism-based; details: in vivo, 504 h
[5] = Lipophilicity, log D of the compound at pH 7.4; assay type: physicochemical; details: buffer
[6] = molecular target: T1, Free fatty acid receptor 4 (Homo sapiens) (UniProt Q5NUL3); experiment: Agonist activity at C-terminal YFP-tagged human FFA4 expressed in HEK293 cells in presence of coelentrazine h by BRET based beta-arrestin-2 interaction assay relative to 100 uM […]; assay type: cell-based
T1 sequence (whole entry): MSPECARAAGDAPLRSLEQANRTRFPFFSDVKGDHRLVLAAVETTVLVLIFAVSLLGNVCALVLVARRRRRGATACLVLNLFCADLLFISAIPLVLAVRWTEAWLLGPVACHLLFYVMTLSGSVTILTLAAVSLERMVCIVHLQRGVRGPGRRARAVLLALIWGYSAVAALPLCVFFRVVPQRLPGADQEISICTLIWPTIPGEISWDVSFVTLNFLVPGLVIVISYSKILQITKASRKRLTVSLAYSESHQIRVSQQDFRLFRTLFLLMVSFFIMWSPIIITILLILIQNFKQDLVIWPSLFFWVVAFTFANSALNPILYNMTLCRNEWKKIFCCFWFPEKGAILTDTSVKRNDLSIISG
How it was run: (§1)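 HEK293 cells co-transfected with C-terminal eYFP-fused human FFA4 and β-arrestin-2–Renilla luciferase; plated 24 h post-transfection, used 24 h later. After an HBSS wash, coelenterazine h (2.5 µM) for 15 min, with ligands present for the final 5 min, 37 °C. BRET taken as the 535/475 nm emission ratio. Efficacy relative to 100 µM reference agonist. Three-parameter sigmoidal fits; mean ± S.E. of 2-4 independent experiments.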

[7] = Effect on water intake level in FFA4 (-/-) DIO mouse at 10 mg/kg, po dosed daily over 3 week period administered 15 mins before oral glucose challenge on first day measured after 21 days; assay type: ADME, organism-based; details: in vivo, 504 h
Mus musculus [8] = experiment: Reduction in plasma glucose level in mouse at 10 mg/kg, po dosed 15 mins before oral glucose challenge by OGTT method; assay type: functional, organism-based
How it was run: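 Mice fasted 5 h and given compound orally at 10 mg/kg, 15 min before an oral glucose load of 3 g/kg. Tail-tip blood sampled under local anesthetic 30 min before and immediately before the load, and at 30, 60, 90, 120 and 180 min after it. Glucose measured in duplicate by glucose oxidase colorimetric assay; n=6 mice per group.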

Mus musculus [9] = experiment: Toxicity in FFA4 (-/-) DIO mouse assessed as weight gain in at 10 mg/kg, po dosed daily over 3 week period administered 15 mins before oral glucose challenge on first day measured after 21 days; assay type: organism-based; details: in vivo, 504 h
[10] = molecular target: T1, Free fatty acid receptor 4 (Homo sapiens); experiment: Agonist activity at human FFA4 expressed in human Flp-In T-REx293 cells by Fura2-AM dye based calcium mobilization assay relative to 100 uM […]; assay type: functional, cell-based
How it was run: (§2)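 Flp-In T-REx 293 cells with doxycycline-inducible human FFA4 seeded at 50000 cells/well and induced overnight with 100 ng/ml doxycycline. Loaded with Fura2-AM for 45 min, washed three times in HBSS, equilibrated 15 min, then ligand added. Emission at 510 nm with 340/380 nm excitation; response is the change in 340:380 ratio. Efficacy relative to 100 µM reference agonist; 2-4 independent experiments, sigmoidal fits.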

Mus musculus [11] = experiment: Reduction in fasting plasma insulin level in wild type DIO mouse at 10 mg/kg, po dosed daily over 3 week period administered 15 mins before oral glucose challenge on first day measured after 21 days by ELISA; assay type: functional, organism-based
How it was run: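 DIO wild-type and FFA4(-/-) littermates (63% fat diet for 5 months) dosed 10 mg/kg po once daily for 21 days. Fasting blood collected into EDTA and spun at 3,000 g for 5 min at 4 °C; plasma stored at -80 °C. Insulin measured in duplicate by murine insulin ELISA, absorbance at 450 nm.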

[12] = Solubility in FaSSIF solution; assay type: physicochemical
[13] = molecular target: T2, Free fatty acid receptor 4 (Homo sapiens, UniProt Q5NUL3); experiment: Agonist activity at human FFA4 expressed in human Flp-In T-REx293 cells by Fura2-AM dye based calcium mobilization assay; assay type: functional, cell-based; how it was run: as §2
T2 sequence (Q5NUL3 whole entry): T1 sequence (whole entry)

[14] = Effect on water intake level in wild type DIO mouse at 10 mg/kg, po dosed daily over 3 week period administered 15 mins before oral glucose challenge on first day measured after 21 days; assay type: ADME, organism-based; details: in vivo, 504 h
Mus musculus [15] = experiment: Toxicity in wild type DIO mouse assessed as reduction in body weight at 10 mg/kg, po dosed daily over 3 week period administered 15 mins before oral glucose challenge on first day measured after 21 days; assay type: organism-based; parameters: scale not given: the % may be the effect or the level left; details: in vivo, 504 h
Mus musculus [16] = experiment: Reduction in plasma glucose level in wild type DIO mouse at 10 mg/kg, po dosed daily over 3 week period administered 15 mins before oral glucose challenge on first day by OGTT method; assay type: functional, organism-based
How it was run: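 Male wild-type and FFA4(-/-) littermates (C57Bl6 background) fed 63% high-fat diet from 6 weeks of age for 5 months. On day 0, fasted 5 h, dosed 10 mg/kg po, then given glucose 3 g/kg po 15 min later. Tail blood sampled from -30 to 180 min; glucose measured in duplicate by colorimetric glucose oxidase assay. n=9 per group; two-way ANOVA with Bonferroni post hoc test.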

[17] = molecular target: Free fatty acid receptor 1 (Homo sapiens, UniProt O14842); experiment: Antagonist activity against human FFA1 expressed in human Flp-In T-REx293 cells assessed as as reduction in TUG424-induced response by Fura2-AM dye based calcium mobilization assay; assay type: functional, cell-based
Sequence of Free fatty acid receptor 1 (O14842 whole entry): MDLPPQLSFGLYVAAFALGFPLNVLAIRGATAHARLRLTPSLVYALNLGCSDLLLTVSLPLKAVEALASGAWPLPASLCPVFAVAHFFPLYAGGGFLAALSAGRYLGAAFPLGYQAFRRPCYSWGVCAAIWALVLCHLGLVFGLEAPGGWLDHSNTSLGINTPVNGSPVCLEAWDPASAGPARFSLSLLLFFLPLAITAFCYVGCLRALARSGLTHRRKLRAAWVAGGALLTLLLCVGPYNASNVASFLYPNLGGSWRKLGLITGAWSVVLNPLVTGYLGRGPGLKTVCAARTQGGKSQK
How it was run: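 Flp-In T-REx 293 cells with inducible human FFA1, seeded at 50000 cells/well and induced with 100 ng/ml doxycycline after 3-4 h adherence. Next day loaded with Fura2-AM for 45 min, washed, then preincubated 15 min in HBSS with test ligand before 300 nM agonist challenge. Fura2 340:380 ratio change read at 510 nm emission. Inhibition expressed as % reduction of the agonist response.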

Mus musculus [18] = experiment: Increase in plasma insulin level in wild type DIO mouse at 10 mg/kg, po dosed daily over 3 week period administered 15 mins before oral glucose challenge on first day measured 30 mins after glucose challenge by ELISA; assay type: functional, organism-based
[19] = molecular target: T2, Free fatty acid receptor 4; experiment: Agonist activity at C-terminal YFP-tagged human FFA4 expressed in HEK293 cells in presence of coelentrazine h by BRET based beta-arrestin-2 interaction assay; assay type: cell-based; how it was run: as §1
[20] = molecular target: T3, Free fatty acid receptor 4 (Mus musculus, UniProt Q7TMA4); experiment: Agonist activity mouse FFA4 by BRET based beta-arrestin-2 interaction assay
T3 sequence (Q7TMA4 whole entry): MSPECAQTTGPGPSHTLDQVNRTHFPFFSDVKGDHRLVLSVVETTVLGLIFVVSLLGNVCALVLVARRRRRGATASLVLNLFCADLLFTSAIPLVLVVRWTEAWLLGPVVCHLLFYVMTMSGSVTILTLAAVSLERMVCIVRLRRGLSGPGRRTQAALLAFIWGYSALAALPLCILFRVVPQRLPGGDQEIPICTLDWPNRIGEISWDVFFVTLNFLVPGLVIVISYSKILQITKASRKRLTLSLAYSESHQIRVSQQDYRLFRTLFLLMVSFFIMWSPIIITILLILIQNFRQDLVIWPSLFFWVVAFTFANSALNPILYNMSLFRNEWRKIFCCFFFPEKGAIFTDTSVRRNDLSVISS
How it was run: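 Mouse FFA4 fused C-terminally to eYFP, co-transfected into HEK293 cells with β-arrestin-2–Renilla luciferase. After an HBSS wash, coelenterazine h (2.5 µM) for 15 min, with ligand added for the last 5 min, 37 °C. BRET read as the 535/475 nm luminescence ratio. Three-parameter sigmoidal curve fitting; 2-4 independent experiments.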

Mus musculus [21] = experiment: Reduction in glucose level in wild type DIO mouse at 10 mg/kg, po dosed daily over 3 week period administered 15 mins before oral glucose challenge on first day measured after 21 days by OGTT method; assay type: functional, organism-based
Mus musculus [22] = experiment: Toxicity in FFA4 (-/-) DIO mouse assessed as reduction in body weight at 10 mg/kg, po dosed daily over 3 week period administered 15 mins before oral glucose challenge on first day measured after 21 days; assay type: organism-based; details: in vivo, 504 h
[23] = Solubility in PBS buffer; assay type: physicochemical
[24] = molecular target: T3, Free fatty acid receptor 4; experiment: Agonist activity mouse FFA4 by Gq-dependent calcium mobilization assay; assay type: functional
Homo sapiens [25] = species on record: Homo sapiens; experiment: Selectivity for human FFA4 over FFA2 (unknown origin)

O=S1(=O)c2ccccc2CN1c1cc(F)cc(Oc2ccccn2)c1
Activity [1]: Non-Toxic | Selectivity ratio (Homo sapiens [2]): > 300 | Selectivity ratio (Homo sapiens [3]): > 300 | Activity [4]: Non-Toxic | logD [5]: 3.17 | Emax [6]: 98% | Activity [7]: Non-Toxic | Activity (Mus musculus [8]): Active | Activity (Mus musculus [9]): Non-Toxic | Emax [10]: 130% | Activity (Mus musculus [11]): Active | solubility [12]: 14 µM (≈ 4.99 µg/mL) | EC50 [13]: 234 nM | Activity [14]: Non-Toxic | Activity (Mus musculus [15]): 7 to 9% | Activity (Mus musculus [16]): Active | IC50 [17]: > 100000 nM | Activity (Mus musculus [18]): Active | EC50 ([19]; read-out: EC50): 128 nM | EC50 ([19]; read-out: pEC50 (converted)): 123 nM | EC50 [20]: 479 nM | Activity (Mus musculus [21]): Active | Activity (Mus musculus [22]): Non-Toxic | solubility [23]: 1.3 µM (≈ 0.463 µg/mL) | EC50 [24]: 148 nM | Selectivity ratio (Homo sapiens [25]): > 300
